Measured values of several laboratories.
CSF1R: Macrophage colony-stimulating factor 1 receptor (CSF1R, Homo sapiens, UniProt P07333)
P2RX7: P2X purinoceptor 7 (P2RX7, Homo sapiens, UniProt Q99572)
IDE: Insulin-degrading enzyme (IDE, Homo sapiens, UniProt P14735)
gag-pol integrase: Gag-Pol polyprotein, integrase (gag-pol, Human immunodeficiency virus 1, UniProt P12497)
MET: Hepatocyte growth factor receptor (MET, Homo sapiens, UniProt P08581)

Cc1ccc(C(=O)Nc2ccc(Oc3cc4cnn(C)c4cc3-c3cn[nH]c3)c(F)c2)c(=O)n1-c1ccc(F)cc1  IC50 (CSF1R; enzyme activity; inhibitor; radiometric): 32 nM
CCCN(CCC)S(=O)(=O)c1ccc(-c2n[nH]c(=S)o2)cc1  IC50 (P2RX7; calcium signal; antagonist): 6110 nM
O=C(Nc1cc(-c2ccc(Cl)cc2)[nH]n1)c1cccnc1  IC50 (crk3 (Leishmania mexicana, UniProt O15851); enzyme activity; inhibitor; radiometric): 2400 nM
O=C(O)CN(CCCc1ccccc1)CC(=O)N[C@H](CO)Cc1c[nH]cn1  IC50 (IDE; enzyme activity; inhibitor; fluorescence): 1600 nM
CC/C=C\C/C=C\C/C=C\C/C=C\C/C=C\CCCC(=O)O  IC50 (DNA polymerase beta (Rattus norvegicus, UniProt P06766); enzyme activity; inhibitor): 88500 nM
COC(=O)[C@H](Cc1c[nH]cn1)NC(=O)CN(CC(=O)O)Cc1ccc(C)cc1  IC50 (IDE; enzyme activity; inhibitor; fluorescence): 1700 nM
CC(C)C[C@H](NC(=O)[C@H](Cc1ccccc1)NC(=O)[C@H](Cc1ccc(O)cc1)NC(=O)CNC(=O)[C@H](CCCNC(=N)N)NC(=O)[C@H](CO)NC(=O)[C@H](CCC(N)=O)NC(=O)[C@H](CO)NC(=O)[C@H](C)NC(=O)[C@H](Cc1ccccc1)NC(=O)[C@@H]1CCCN1C(=O)[C@H](CO)NC(=O)[C@H](CCC(N)=O)NC(=O)[C@H](Cc1ccccc1)NC(=O)[C@H](CCC(=O)O)NC(=O)[C@H](CCC(=O)O)NC(=O)[C@H](CC(=O)O)NC(=O)[C@@H](NC(=O)[C@H](CCCNC(=N)N)NC(=O)[C@@H](N)Cc1ccccc1)C(C)C)C(=O)N[C@@H](Cc1ccccc1)C(=O)N[C@@H](CCCNC(=N)N)C(=O)N1CCC[C@H]1C(=O)N[C@@H](CCCNC(=N)N)C(=O)N[C@@H](CC(N)=O)C(N)=O  IC50 (Neuromedin-U receptor 2 (NMUR2, Homo sapiens, UniProt Q9GZQ4); ligand displacement; radioligand): 0.219 nM
COc1ccc2c(Oc3ccc4c(C(=O)Nc5ccccc5N)cccc4c3)ccnc2c1  IC50 (Tyrosine-protein kinase JAK3 (JAK3, Homo sapiens, UniProt P52333); enzyme activity; inhibitor): > 500 nM
Cc1cnc(-c2ccc(-c3ccc(NC(=O)Nc4c(F)cc(F)cc4F)cc3F)c3c2C(=O)NC3)[nH]1  IC50 (CSF1R; enzyme activity; inhibitor): 0.6 nM
O=C(O)[C@H](Cc1ccccc1)NC(=O)C1(c2ccc(F)cc2)CCN(S(=O)(=O)c2ccccc2)CC1  IC50 (gag-pol integrase; enzyme activity; inhibitor; TR-FRET): 91300 nM
CNC(=O)c1cc2c(Oc3ccc(NC(=O)C4(C(=O)Nc5ccc(F)cc5)CC4)cc3)ccnc2cc1OC  IC50 (MET; enzyme activity; inhibitor; TR-FRET): 16.1 nM
CC(C)(C)OC(=O)N1CCC(C(=O)N[C@@H](Cc2ccccc2)C(=O)O)(c2ccc(-c3ccccc3)cc2)CC1  IC50 (gag-pol integrase; enzyme activity; inhibitor; TR-FRET): 64400 nM
CC1(COc2ccc(CC3SC(=O)NC3=O)cc2)CCCCC1 (stereo not drawn)  IC50 (Peroxisome proliferator-activated receptor alpha (PPARA, Homo sapiens, UniProt Q07869); ligand displacement; TR-FRET): 377000 nM
Cc1ccc(-n2nc(C(C)(C)C)cc2NC(=O)Nc2ccc(OCCN3CCOCC3)c3ccccc23)cc1  IC50 (Potassium voltage-gated channel subfamily A member 5 (KCNA5, Homo sapiens, UniProt P22460); ion current; inhibitor): 1100 nM
NC(=O)[C@H](Cc1c[nH]cn1)NC(=O)CN(CC(=O)O)Cc1ccccc1  IC50 (IDE; enzyme activity; inhibitor; fluorescence): 1400 nM
Cc1cc(Oc2ccc(NC(=O)c3sc(-c4ccncc4)nc3C)cc2F)c2nncn2n1  IC50 (MET; enzyme activity; inhibitor; mobility shift): 650 nM
COC(=O)[C@H](Cc1c[nH]cn1)NC(=O)CN(CCCCc1ccccc1)CC(=O)O  IC50 (IDE; enzyme activity; inhibitor; fluorescence): 600 nM
O=C(Nc1ccn(Cc2ccc(O)cc2C(F)(F)F)n1)c1c(F)cccc1F  IC50 (P2RX7; ion current): > 10000 nM
